Activity calls are given as the source filed them. No cut-off for these calls is given here.
Assays:
[1] = Antiproliferative activity against human HBL1 cells assessed as growth inhibition measured after 72 hrs by calcein AM dye-based fluorescence assay; format: functional, cell-based; conditions: HBL1, 72 h
In short: (§1)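 Cells exposed in triplicate to six concentrations for 72 h; calcein AM added for 1 h, live-cell fluorescence read at 485/538 nm (ex/em). GI50 taken from dose-response curves.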

[2] = tested on: RPMI-8226; experiment: Antiproliferative activity against human RPMI8226 cells assessed as growth inhibition measured after 72 hrs by calcein AM dye-based fluorescence assay; format: functional, cell-based; conditions: RPMI-8226, 72 h
[3] = tested on: Mus musculus; experiment: Ex vivo antitumor activity against human Mino cells xenografted NSG mouse assessed as increase in cleaved caspase 7 expression at 5 to 10 mg/kg, iv measured after 24 hrs by immunoblotting analysis; format: functional, organism-based
In short: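 NSG mice bearing palpable s.c. tumors received a single i.v. dose (5 or 10 mg/kg) and were euthanized after 24 h. Excised tumors were filtered through 45 µm nylon mesh, lysed and run on SDS-PAGE, transferred to nitrocellulose, probed overnight with primary antibodies in PBS with 5% milk and 0.1% Tween 20, then peroxidase secondaries, with chemiluminescent detection.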

[4] = tested on: G-361; experiment: Antiproliferative activity against human G361 cells assessed as growth inhibition measured after 72 hrs by calcein AM dye-based fluorescence assay; format: functional, cell-based; conditions: G-361, 72 h; in short: as §1
[5] = tested on: THP-1; experiment: Antiproliferative activity against human THP1 cells assessed as growth inhibition measured after 72 hrs by calcein AM dye-based fluorescence assay; format: functional, cell-based; conditions: THP-1, 72 h; in short: as §1
[6] = biological target: Cyclin-dependent kinase 7 (Homo sapiens) (UniProt P50613); experiment: Inhibition of CDK7 in human Mino cells assessed as decrease in phosphorylation of Rb at Ser 608 residue at 12.5 nM by immunoblotting analysis; format: cell-based; conditions: TDE = time-dependent effect
In short: (§2)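 MINO lymphoma cells were treated at 12.5 nM, with time points over 24 h. Lysates were separated by SDS-PAGE and blotted to nitrocellulose. Phospho-RNA polymerase II CTD (Ser2, Ser5) and phospho-Rb (Ser608, Ser780) were probed with primary antibodies overnight and peroxidase-conjugated secondaries. Detection was by chemiluminescence on a CCD camera.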

[7] = tested on: Mus musculus; experiment: Ex vivo antitumor activity against human Mino cells xenografted NSG mouse decrease in phosphorylation of RNA polymerase 2 C-terminal domain at Ser 2 residue at 5 to 10 mg/kg, iv measured after 24 hrs by immunoblotting analysis; format: functional, organism-based
In short: (§3)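 Female NSG mice, 8-12 weeks old, implanted s.c. with lymphoma cells. Once tumors were palpable, mice received a single tail-vein i.v. dose (5 or 10 mg/kg) of compound dissolved in PBS. Mice were euthanized 24 h later. Tumors were excised, filtered through 45 µm nylon mesh and lysed, then proteins were analysed by immunoblotting.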

[8] = organism: Homo sapiens; experiment: Induction of apoptosis in human Mino cells assessed as caspase 3 activation at 12.5 nM after 2 to 24 hrs by immunoblotting analysis; format: functional, cell-based
In short: (§4)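 Lymphoma cell lines were cultured as the providers instruct and exposed to compound at several doses or for several times. Lysates were run on SDS-PAGE and blotted to nitrocellulose. Blots were blocked, incubated overnight with primary antibodies diluted in PBS with 5% milk and 0.1% Tween 20, then with peroxidase-conjugated secondaries, and detected by chemiluminescence on a CCD camera.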

[9] = organism: Homo sapiens; experiment: Induction of apoptosis in human UPF1H cells assessed as reduction in XIAP expression at 12.5 to 100 nM after 24 hrs by immunoblot analysis; format: functional, cell-based; in short: as §4
[10] = tested on: TMD8; experiment: Antiproliferative activity against human TMD8 cells assessed as growth inhibition measured after 72 hrs by calcein AM dye-based fluorescence assay; format: functional, cell-based; conditions: TMD8, 72 h; in short: as §1
[11] = biological target: Cyclin-dependent kinase 7 (Homo sapiens) (UniProt P50613); experiment: Inhibition of CDK7 in human Mino cells assessed as decrease in phosphorylation of RNA polymerase 2 C-terminal domain at Ser 5 residue at 12.5 nM by immunoblotting analysis; format: cell-based; conditions: TDE = time-dependent effect; in short: as §2
[12] = tested on: Mus musculus; experiment: Ex vivo antitumor activity against patient derived VFN-M1 cells xenografted NSG mouse assessed as down regulation of XIAP expression at 10 mg/kg, iv measured after 24 hrs by immunoblotting analysis; format: functional, organism-based; in short: as §3
[13] = tested on: Maver1; experiment: Induction of apoptosis in human Maver1 cells assessed as reduction in MCL1 expression at 1.5 to 12.5 nM after 24 hrs by immunoblot analysis; format: functional, cell-based; in short: as §4
[14] = tested on: OCI-Ly3; experiment: Antiproliferative activity against human OCI-LY3 cells assessed as growth inhibition measured after 72 hrs by calcein AM dye-based fluorescence assay; format: functional, cell-based; conditions: OCI-Ly3, 72 h; in short: as §1
[15] = tested on: Z-138; experiment: Antiproliferative activity against human Z138 cells assessed as growth inhibition measured after 72 hrs by calcein AM dye-based fluorescence assay; format: functional, cell-based; conditions: Z-138, 72 h; in short: as §1
[16] = organism: Homo sapiens; experiment: Induction of apoptosis in human UPF1H cells assessed as induction of PARP1 cleavage at 12.5 to 100 nM after 24 hrs by immunoblot analysis; format: functional, cell-based; in short: as §4
[17] = tested on: Panel NCI-60 (60 carcinoma cell lines); experiment: Antiproliferative activity against human NCI60 cells after 48 hrs by sulforhodamine B assay; format: functional
[18] = tested on: Mus musculus; experiment: Ex vivo antitumor activity against human UPF1H cells xenografted NSG mouse assessed as cleavage of PARP1 at 5 to 10 mg/kg, iv measured after 24 hrs by immunoblotting analysis; format: functional, organism-based; in short: as §3
[19] = organism: Homo sapiens; experiment: Induction of apoptosis in human Mino cells assessed as effect on BCL-2 protein expression at 1.5 to 12.5 nM after 24 hrs by immunoblotting analysis; format: functional, cell-based; in short: as §4
[20] = tested on: Maver1; experiment: Antiproliferative activity against human Maver1 cells assessed as growth inhibition measured after 72 hrs by calcein AM dye-based fluorescence assay; format: functional, cell-based; conditions: Maver1, 72 h; in short: as §1
[21] = organism: Homo sapiens; experiment: Induction of apoptosis in human Mino cells assessed as effect on BCL-xL protein expression at 12.5 nM after 2 to 24 hrs by immunoblotting analysis; format: functional, cell-based; in short: as §4
[22] = biological target: Casein kinase I isoform delta (Homo sapiens, UniProt P48730); experiment: Inhibition of CK1delta (unknown origin)
[23] = organism: Homo sapiens; experiment: Induction of apoptosis in human Mino cells assessed as effect on BCL-2 protein expression at 12.5 nM after 2 to 24 hrs by immunoblotting analysis; format: functional, cell-based; in short: as §4
[24] = biological target: Cyclin-dependent kinase 9 (Homo sapiens) (UniProt P50750); experiment: Inhibition of CDK9 in human Mino cells assessed as decrease in phosphorylation of RNA polymerase 2 C-terminal domain at Ser 5 residue at 12.5 nM by immunoblotting analysis; format: cell-based; conditions: TDE = time-dependent effect
In short: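 MINO lymphoma cells exposed to 12.5 nM for up to 24 h (time course). Lysates separated by SDS-PAGE, transferred to nitrocellulose, probed overnight with specific primary antibodies diluted in PBS with 5% milk and 0.1% Tween 20, then peroxidase-conjugated secondaries; chemiluminescence imaged with a CCD camera.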

[25] = organism: Homo sapiens; experiment: Induction of apoptosis in human Mino cells assessed as decrease in XIAP level at 12.5 nM for 2 to 24 hrs by immunoblotting analysis; format: functional, cell-based; in short: as §4

Chain of Cyclin-dependent kinase 7 (Homo sapiens) (P50613 whole entry, the tested form may be a part): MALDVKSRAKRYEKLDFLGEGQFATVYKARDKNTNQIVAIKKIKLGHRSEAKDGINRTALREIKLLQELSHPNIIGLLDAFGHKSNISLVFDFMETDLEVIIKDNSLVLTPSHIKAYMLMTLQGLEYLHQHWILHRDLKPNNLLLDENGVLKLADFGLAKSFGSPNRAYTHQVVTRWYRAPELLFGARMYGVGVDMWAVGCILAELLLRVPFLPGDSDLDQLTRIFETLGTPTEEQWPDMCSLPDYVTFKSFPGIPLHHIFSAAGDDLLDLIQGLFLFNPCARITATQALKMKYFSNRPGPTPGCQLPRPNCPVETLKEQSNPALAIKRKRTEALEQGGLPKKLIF
Chain of Casein kinase I isoform delta (P48730 whole entry, canonical isoform): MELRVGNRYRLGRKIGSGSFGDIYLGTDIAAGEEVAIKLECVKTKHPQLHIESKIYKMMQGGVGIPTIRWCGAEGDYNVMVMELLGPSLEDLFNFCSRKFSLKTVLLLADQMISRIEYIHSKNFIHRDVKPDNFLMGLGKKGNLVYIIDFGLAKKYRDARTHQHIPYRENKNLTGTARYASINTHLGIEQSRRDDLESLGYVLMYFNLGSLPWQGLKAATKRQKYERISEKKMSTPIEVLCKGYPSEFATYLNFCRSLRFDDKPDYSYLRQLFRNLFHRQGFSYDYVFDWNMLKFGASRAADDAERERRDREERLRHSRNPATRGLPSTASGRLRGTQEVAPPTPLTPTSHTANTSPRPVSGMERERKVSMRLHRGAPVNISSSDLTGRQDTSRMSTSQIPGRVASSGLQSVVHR
Chain of Cyclin-dependent kinase 9 (Homo sapiens) (P50750 whole entry, the tested form may be a part): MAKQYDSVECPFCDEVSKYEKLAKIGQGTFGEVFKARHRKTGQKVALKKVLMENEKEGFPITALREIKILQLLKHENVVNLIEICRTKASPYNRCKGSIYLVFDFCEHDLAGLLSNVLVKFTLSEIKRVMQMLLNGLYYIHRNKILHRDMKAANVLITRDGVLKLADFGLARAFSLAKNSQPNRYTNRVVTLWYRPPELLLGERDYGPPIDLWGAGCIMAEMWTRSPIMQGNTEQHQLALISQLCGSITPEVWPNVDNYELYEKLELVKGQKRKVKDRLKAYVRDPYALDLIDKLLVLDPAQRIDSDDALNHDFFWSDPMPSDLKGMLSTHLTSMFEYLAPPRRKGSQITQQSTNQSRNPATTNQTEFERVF

Which GI50 [1] does the source give for `CC(C)c1n[nH]c2c(NCc3ccc(-c4ccccn4)cc3)nc(SCCN)nc12` here?
Its GI50 is 10 nM.

And the IC50 [1]?
Its IC50 is 10 nM.

What about the GI50 [2] of the same compound?
Its GI50 is 21.6 nM.

And the Activity [3]?
Its Activity is “Active”.

What about the GI50 [4] of the same compound?
Its GI50 is 36 nM.

And the IC50 [4]?
The IC50 was 36 nM.

What about the GI50 [5] of the same compound?
The GI50 was 19 nM.

And the IC50 [5]?
The IC50 was 19 nM.

And the inhibition [6]?
The inhibition was “Tde”.

And the Activity [7]?
The Activity was “Active”.

And the Activity [8]?
Its Activity is “Active”.

And the Activity [9]?
Its Activity is “Active”.

What about the GI50 [10] of the same compound?
The GI50 was 12 nM.

What about the IC50 [10] of the same compound?
Its IC50 is 12 nM.

What about the inhibition [11] of the same compound?
Its inhibition is “Tde”.

What about the Activity [12] of the same compound?
Its Activity is “Active”.

And the Activity [13]?
The Activity was “Active”.

What about the GI50 [14] of the same compound?
The GI50 was 7 nM.

And the IC50 [14]?
The IC50 was 7 nM.

What about the GI50 [15] of the same compound?
Its GI50 is 13 nM.

And the IC50 [15]?
Its IC50 is 13 nM.

What about the Activity [16] of the same compound?
The Activity was “Active”.

What about the GI50 [17] of the same compound?
The GI50 was 23 nM.

What about the Activity [18] of the same compound?
The Activity was “Active”.

What about the Activity [19] of the same compound?
Its Activity is “inactive”.

What about the GI50 [20] of the same compound?
The GI50 was 13 nM.

What about the IC50 [20] of the same compound?
The IC50 was 13 nM.

What about the Activity [21] of the same compound?
Its Activity is “inactive”.

What about the IC50 [22] of the same compound?
The IC50 was 45 nM.

And the Activity [23]?
Its Activity is “inactive”.

And the inhibition [24]?
The inhibition was “Tde”.

What about the Activity [25] of the same compound?
The Activity was “Active”.

From ChEMBL document CHEMBL4385606, “3,5,7-Substituted Pyrazolo[4,3- d]pyrimidine Inhibitors of Cyclin-Dependent Kinases and Their Evaluation in Lymphoma Models” (J Med Chem, 2019)
